Compound activity: PubChem BioAssay, several laboratories
A selection: hits, their analogues and other compounds. The true share with any hit is near 2.5%.
TRPC4 PAM = TRPC4 (mouse) allosteric potentiation; HEK293 TRPC4beta/mu-opioid, DAMGO EC20, Fluo-4 Ca2+ flux; stronger effect = higher value; B-score at 10 µM; actives 0.42% (n = 310,000); AID 2227;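 active means B-score of calcium response area above 5 SD of library B-scores, with initial fluorescence ratio within 5 SD of library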
Target sequence (Q9QUQ5 whole entry, looked up): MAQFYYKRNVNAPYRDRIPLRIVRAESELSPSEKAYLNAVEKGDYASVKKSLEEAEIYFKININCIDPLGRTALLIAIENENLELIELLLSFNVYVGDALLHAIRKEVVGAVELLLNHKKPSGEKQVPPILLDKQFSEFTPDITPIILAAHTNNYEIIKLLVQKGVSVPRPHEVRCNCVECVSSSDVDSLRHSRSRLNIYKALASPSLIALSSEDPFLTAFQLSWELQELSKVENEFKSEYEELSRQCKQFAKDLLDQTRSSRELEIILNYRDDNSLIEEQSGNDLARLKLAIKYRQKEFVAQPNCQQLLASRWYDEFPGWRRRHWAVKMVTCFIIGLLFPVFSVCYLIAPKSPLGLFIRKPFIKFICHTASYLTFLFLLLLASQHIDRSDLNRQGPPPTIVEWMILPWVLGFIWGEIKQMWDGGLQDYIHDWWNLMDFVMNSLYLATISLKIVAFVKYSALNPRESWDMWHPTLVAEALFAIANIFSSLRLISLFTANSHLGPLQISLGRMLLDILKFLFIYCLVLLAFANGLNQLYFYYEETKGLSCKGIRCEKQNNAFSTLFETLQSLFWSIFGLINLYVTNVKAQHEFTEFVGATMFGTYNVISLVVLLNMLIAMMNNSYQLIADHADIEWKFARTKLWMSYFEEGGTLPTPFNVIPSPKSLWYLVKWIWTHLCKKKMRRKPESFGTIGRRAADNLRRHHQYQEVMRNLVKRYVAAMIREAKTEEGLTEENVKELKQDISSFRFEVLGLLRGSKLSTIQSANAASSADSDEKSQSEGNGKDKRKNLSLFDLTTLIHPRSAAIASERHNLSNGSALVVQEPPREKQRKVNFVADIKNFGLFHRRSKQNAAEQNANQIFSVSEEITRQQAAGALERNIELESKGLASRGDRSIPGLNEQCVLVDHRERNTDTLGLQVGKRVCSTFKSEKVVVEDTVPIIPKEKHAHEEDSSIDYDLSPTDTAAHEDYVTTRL
TRPC4 inh = TRPC4 (mouse) channel inhibition; actives 0.39% (n = 300,000); Q9QUQ5; B-score at 10 µM; HEK293 TRPC4beta/mu-opioid, DAMGO-evoked Fluo4 calcium flux; stronger effect = lower value;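 active means B-score over 3 SD under the library average, no early fluorescence shift, positive overall ratio signal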
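material = TRPC4beta/mu-opioid receptor HEK293 cell line | probe or stimulus = sequential submaximal and maximal DAMGO stimulation | compound dosing = one concentration per compound | measured by = Fluo4 Ca2+ flux fluorescence | evaluation = integrated fluorescence ratio relative to baseline, converted to per-well B score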
TRPC4 agonist = activators of mouse TRPC4 channel; Q9QUQ5; HEK293 TRPC4beta/mu-opioid, Fluo4 calcium fluorescence; stronger effect = higher value; B-score at 10 µM; actives 0.49% (n = 310,000); AID 2237;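 active means B-score above 5 SD of library B-scores, and initial fluorescence ratio not above library mean plus 5 SD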;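 further: positive B-score marks a calcium rise read as TRPC4 activation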
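Assay system: HEK293 cells stably co-expressing mouse TRPC4beta and mu-opioid receptor / Timing: Fluo4 dye loading 45 min at room temperature, 110 s recording / Signal: Fluo4 calcium-sensitive dye fluorescence, kinetic, 1 Hz baseline / Read-out: integrated baseline-normalised fluorescence ratio, converted to per-well B score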
TRPC6 act = activators of mouse TRPC6 channel. AID 2550. Q61143. HEK293-TRPC6 membrane potential dye fluorescence; stronger effect = higher value. B-score at 10 µM. actives 0.13% (n = 310,000);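 active means B-score of the integrated fluorescence ratio above library mean plus 3 SD, and starting fluorescence ratio within library mean plus 5 SD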;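 further: higher score means more depolarization so channel activation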
DSG3 Ab inh = blocks pemphigus antibody binding to human desmoglein-3 | binding (percent of control), % at 10 µM | P32926 | actives 0.48% (n = 310,000) | AID 588358 | DSG3-coupled beads, scFv-anti-DSG3-GFP binding, flow cytometry; stronger effect = lower value;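 active means binding more than 3 SD below its plate's average and above zero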;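 further: hits lower antibody fragment binding to DSG3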
TRPC6 inhibitor = inhibitors of mouse TRPC6 channel; Q61143; HEK293-TRPC6, membrane potential dye, ACh-evoked depolarization; stronger effect = lower value; B-score at 10 µM; actives 1.1% (n = 310,000);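 active means B-score under library mean minus 3 SD, initial fluorescence not abnormally high, positive integrated signal ratio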;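 further: B-score derived from integrated fluorescence ratio over the kinetic read; more negative B-score means stronger inhibition of depolarization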
TRPC4 spec 2 = mouse TRPC4 off-target activity of TRPC6 inhibitors, second screen; actives 42% (n = 920); shares compounds with TRPC6 inhibitor; inhibition, % at 10 µM; HEK293 TRPC4/MOR, membrane potential dye fluorescence; channel activated by saturating DAMGO dose; AID 2776;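 active means compounds whose fluorescence signal differed from control wells by over 3 SD, either direction, in both duplicate plates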
TRPC4 spec = mouse TRPC4 off-target activity of TRPC6 inhibitors; shares compounds with TRPC6 inhibitor; HEK293 TRPC4/mu-opioid, membrane potential fluorescence; activity change, negative = inhibition, % at 10 µM; actives 61% (n = 920); AID 2777;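 active means rise or fall in signal beyond 3 SD of buffer-only wells in both replicate plates, either sign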;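 further: integrated kinetic ratio of fluorescence range over baseline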
HEK293 MPD ctr 2-1 = second check of TRPC6 inhibitor effects in parental HEK293 cells | actives 31% (n = 920) | AID 2779 | shares compounds with TRPC6 inhibitor | parental HEK293 membrane potential dye fluorescence; maximal acetylcholine challenge after compound addition | signal change vs control, % at 10 µM;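 active means membrane potential signal moving either way by over 3 SD of the maximum-effect control, in both duplicate plates, meaning non-specific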
HEK293 MPD ctr-1 = counter-screen for TRPC6 inhibitors: effect in parental HEK293 cells; membrane potential signal change, % at 10 µM; parental HEK293 membrane potential dye fluorescence; actives 60% (n = 920); shares compounds with TRPC6 inhibitor; AID 2780;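 active means membrane potential signal shifting up or down by more than 3 SD of buffer-only wells, on both duplicate plates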
HEK293 MPD ctr-2 = checks TRPC6 modulator effects in parental HEK293 cells. membrane potential signal change, % at 10 µM. actives 51% (n = 2,400). membrane potential dye fluorescence. shares compounds with TRPC6 inhibitor;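 active means membrane potential signal moves up or down beyond 5 SD from buffer-only wells, on both duplicate plates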
HEK293 MPD ctr 2-2 = parental HEK293 nonspecific activity of TRPC6 modulators, second screen; shares compounds with TRPC6 inhibitor; membrane potential dye fluorescence; after compound, maximal acetylcholine stimulation; inhibition, % at 10 µM; actives 14% (n = 2,400); AID 488926;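 active means membrane potential signal drops by more than 5 SD from the mean control signal, in both duplicate plates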
TRPC4 ctr mod = selectivity of TRPC6 modulators against mouse TRPC4 | HEK293 TRPC4/mu-opioid, membrane potential fluorescence | shares compounds with TRPC6 inhibitor | actives 69% (n = 2,400) | percent change from control (negative = decrease, positive = increase), % at 10 µM | AID 488927;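 active means membrane potential signal moved up or down beyond 5 SD of buffer control wells, in both duplicate plates, actives on both sides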
TRPC4/MOR inh 2 = mouse TRPC4 off-target activity of TRPC6 modulators, second screen. AID 488928. actives 55% (n = 2,400). shares compounds with TRPC6 inhibitor. HEK293 TRPC4/mu-opioid, membrane potential dye fluorescence; stimulated with maximal-effect DAMGO. inhibition, % at 10 µM;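 active means drop in membrane potential signal beyond 5 SD of the control wells in both duplicate plates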;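 further: TRPC4 counter screen for TRPC6 hits run under conditions tuned for TRPC6 not TRPC4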
TRPC6 inh conf = mouse TRPC6 inhibitor confirmation; shares compounds with TRPC6 inhibitor; HEK293-TRPC6, membrane potential dye, ACh-evoked depolarization; inhibition, % at 10 µM; actives 43% (n = 3,300);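 active means fluorescence ratio falls more than 5 SD below the full-stimulation control mean, in both duplicate runs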;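 further: integrated fluorescence ratio of peak minus minimum over baseline after agonist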
TRPC6 act confirm = mouse TRPC6 activator confirmation | shares compounds with TRPC6 inhibitor | HEK293-TRPC6 membrane potential dye fluorescence, FDSS | activation, % at 10 µM | actives 11% (n = 2,800) | AID 488961;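 active means ratio signal rise beyond 5 SD above unstimulated control wells' mean, seen in both duplicate runs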
Hits are given with their value; . = inactive; / = not tested or not shown; + = active, no number.

SMILES	TRPC4 PAM	TRPC4 inh	TRPC4 agonist	TRPC6 act	DSG3 Ab inh	TRPC6 inhibitor	HEK293 MPD ctr-2	HEK293 MPD ctr 2-2	TRPC4 ctr mod	TRPC4/MOR inh 2	TRPC6 inh conf	TRPC6 act confirm	others
Fc1ccc(Cn2nnc3ccccc32)cc1	.	.	.	.	.	-7.9	/	/	/	/	.	.	TRPC4 spec 2=.;TRPC4 spec=.;HEK293 MPD ctr 2-1=.;HEK293 MPD ctr-1=-0.6%
Cc1cc(N2CCN(S(=O)(=O)c3ccc(Cl)cc3)CC2)c2ccccc2n1	.	.	.	.	.	-5.13	-75.0%	.	-21.5%	72.5%	.	.
CCCc1nc(NCCO)c(C#N)c2c1CCCC2	.	.	.	.	.	.	/	/	/	/	/	/
COc1ccc(NC(=S)N(CCN2CCOCC2)Cc2cc3cc4c(cc3[nH]c2=O)OCCO4)cc1	.	.	.	.	.	.	/	/	/	/	/	/
Cc1cccc2c(N)c3c(nc12)N(C)CC3	.	.	.	.	.	-5.5	-154%	91%	-36%	81%	78%	.
COc1ccc(S(=O)(=O)Nc2cccc3c2O[C@H](CN(C)S(=O)(=O)c2ccccc2)[C@@H](C)CN([C@H](C)CO)C3=O)cc1	/	/	/	/	.	/	/	/	/	/	/	/
CCOc1cccc2sc(N(CCCN(C)C)C(=O)c3ccc(S(=O)(=O)N(C)CC4CCCO4)cc3)nc12 (configuration not stated)	.	.	.	.	.	-7.4	/	/	/	/	.	.	TRPC4 spec 2=48%;TRPC4 spec=-14%;HEK293 MPD ctr 2-1=.;HEK293 MPD ctr-1=.
CCOc1ccc(NC(=O)C(NC(=O)C2CCC(C)CC2)C(C)C)cc1 (configuration not stated)	.	.	.	.	.	-5.7	.	.	.	.	.	.
COc1ccc(NC(=S)N2CCC(N(C)CC3CCCO3)CC2)cc1Cl (configuration not stated)	.	.	.	.	.	.	/	/	/	/	/	/
C#CCNC(=O)C1=C[C@@H](c2cn(C(C)=O)c3ccccc23)C[C@@H](OCc2ccc(CO)cc2)O1	.	.	.	.	.	.	/	/	/	/	/	/
N/C(=N\N=C\c1ccc(Br)o1)c1nonc1N	.	.	.	.	.	.	/	/	/	/	/	/
CN1CCN(c2ccc(NC(=O)COc3ccccc3Cl)cc2)CC1	.	.	.	.	.	-9.2	/	/	/	/	.	.	TRPC4 spec 2=58%;TRPC4 spec=-11%;HEK293 MPD ctr 2-1=.;HEK293 MPD ctr-1=-186%
Cc1cc(NC2CCCCC2)n2c(n1)nc1ccccc12	.	.	.	.	.	-5.5	.	.	.	.	.	.
